Results as given in ChEMBL document CHEMBL1144142, “Lyso-PAF analogues and lysophosphatidylcholines from the marine sponge Spirastrella abata as inhibitors of cholesterol biosynthesis” (J Nat Prod, 1999).
Values after ≈ are worked out from the molar mass of the structure shown. Active and inactive are the calls of the source. The rule behind the calls is not given here.

Assays:
Assay type in all cases: functional, cell-based
[1] = (§1) Inhibition of cholesterol biosynthesis in human chang liver cells assessed as conversion of lanosterol into cholesterol
Summary of the method: (§2)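 Chang liver cells (ATCC CCL 13) seeded at 5×10^4 per 15-mm dish in MEM + 10% FBS; on day 2 washed, held 4 h in serum-free Hepatozyme-SFM, pretreated 2 h with compound, then labeled acetate (2.5 μCi/well) for 2 h. Cells lysed in 0.1 N NaOH, saponified (6% KOH/MeOH), nonsaponifiable lipids extracted in n-hexane, separated by TLC (C6H6-Me2CO 19:1), radioactive spots quantified by phosphor imaging.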

chang liver [2] = test: as §1; summary of the method: as §2
chang liver [3] = test: Inhibition of cholesterol biosynthesis in human chang liver cells assessed as suppression of lanosterol; summary of the method: as §2
chang liver [4] = test: Inhibition of cholesterol biosynthesis in human chang liver cells assessed as suppression of cholesterol level; summary of the method: as §2

Row | IC50 [1] [µg/mL] | Compound | Activity (chang liver [2]) | Activity (chang liver [3]) | Activity (chang liver [4])
1 | 320 (≈ 646 µM) | CC(C)CCCCCCCCCCCCCCOC[C@@H](O)COP(=O)([O-])OCC[N+](C)(C)C | Dose-dependent effect | – | –
2 | 121 (≈ 238 µM) | CCCCCCCCCCCCC/C=C\CCCOC[C@@H](O)COP(=O)([O-])OCC[N+](C)(C)C | Dose-dependent effect | – | –
3 | 125 (≈ 246 µM) | CCCCCC/C=C\CCCCCCCCCCOC[C@@H](O)COP(=O)([O-])OCC[N+](C)(C)C | Dose-dependent effect | – | –
4 | 174 (≈ 343 µM) | CCCCCCCCCCCCCC/C=C\CCOC[C@@H](O)COP(=O)([O-])OCC[N+](C)(C)C | Dose-dependent effect | – | –

The remaining lines, values behind:

Row | Compound | IC50 [1] [µg/mL] | Activity (chang liver [2]) | Activity (chang liver [3]) | Activity (chang liver [4])
5 | CCCCCCC1CC1CCCCCCCCCC(=O)OC[C@@H](O)COP(=O)([O-])OCC[N+](C)(C)C (some centres not stated) | 60 (≈ 112 µM) | Dose-dependent effect | inactive | –
6 | CC[C@H](C)C(=O)O[C@H]1CCC=C2C=C[C@H](C)[C@H](CC[C@@H]3C[C@@H](O)CC(=O)O3)[C@H]21 | – | – | Active | Active
7 | CCCCCCCCCCCCCCCCOC[C@@H](O)COP(=O)([O-])OCC[N+](C)(C)C | 422 (≈ 876 µM) | Dose-dependent effect | – | –
8 | CCCCCC/C=C\CCCCCCCCCCCC(=O)OC[C@@H](O)COP(=O)([O-])OCC[N+](C)(C)C | 21 (≈ 38.2 µM) | Dose-dependent effect | – | –
